Measured values: ChEMBL document CHEMBL3603821, “Optimization of N-aryl-6-methoxy-1,2,3,4-tetrahydroquinolines as tubulin polymerization inhibitors” (Bioorg Med Chem, 2015)
Values after ≈ are worked out from the molar mass of the structure shown.

What was measured:
[1] = tested on: A549; assay: Antiproliferative activity against human A549 cells assessed as cell growth inhibition by SRB assay; type: functional
Outline: (§1)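 SRB assay in a human tumor cell line panel (A-549 lung, KB nasopharyngeal, P-glycoprotein-overexpressing KBvin, DU145 prostate).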

[2] = tested on: KB; assay: Antiproliferative activity against human KB cells assessed as cell growth inhibition by SRB assay; type: functional
[3] = Antiproliferative activity against human vincristine-resistant KBVIN cells expressing P-glycoprotein assessed as cell growth inhibition by SRB assay; type: functional; outline: as §1
[4] = tested on: DU-145; assay: Antiproliferative activity against human DU145 cells assessed as cell growth inhibition by SRB assay; type: functional; outline: as §1
[5] = target: Tubulin; assay: Inhibition of tubulin (unknown origin) assembly pre-incubated for 15 mins before GTP addition measured after 20 mins by turbidimetry; type: protein-complex assay, Homo sapiens
[6] = target: T1, Tubulin (Homo sapiens) (UniProt P68371+Q9H4B7+P0DPH7+P68366+Q13509+Q71U36+P04350+Q3ZCM7+P07437+P68363+Q9BQE3+Q6PEY2+Q13885+Q9BVA1+Q9BUF5); assay: Displacement of [3H]-colchicine from tubulin (unknown origin) at 5 uM after 10 mins; type: protein-complex assay
Outline: (§2)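 Radioligand binding competition: 1.0 μM tubulin incubated with 5.0 μM [3H]colchicine plus inhibitor at 5.0 or 1.0 μM for 10 min at 37 °C. At that point control binding is about 40–60% of maximum. Result is percent inhibition of colchicine binding ± SD.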

[7] = target: T1, Tubulin (Homo sapiens); assay: Displacement of [3H]-colchicine from tubulin (unknown origin) at 1 uM after 10 mins; type: protein-complex assay; outline: as §2
[8] = Aqueous solubility of the compound at pH 7.4 by HPLC-UV method; type: physicochemical; conditions: buffer
[9] = Octanol/water partition coefficient, log P of the compound after 24 hrs by HPLC analysis; type: physicochemical
Outline: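 Log P measured at pH 7.4 with HPLC-UV on a C18 column (4.6 × 150 mm, 5 μm). Eluent MeOH/water 80:20 containing 0.04% ammonium acetate, run at 0.8 mL/min, with detection at 254 nm. Value given as mean ± SD of three separate experiments.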

| SMILES | GI50 [1] [nM] | GI50 [2] [nM] | GI50 [3] [nM] | GI50 [4] [nM] | IC50 [5] [nM] | inhibition [6] [%] | inhibition [7] [%] | solubility [8] [µg/mL] | logP [9] |
| --- | --- | --- | --- | --- | --- | --- | --- | --- | --- |
| COc1ccc2c(c1)CCCN2c1nccc2ccccc12 | 2080 | 1720 | 1640 | 1470 | 2600 | 37 |  |  |  |
| COc1ccc2c(c1)CCCN2c1cccc2cccnc12 | 12100 | 16200 | 8710 | 12800 | > 20000 |  |  |  |  |
| COc1ccc2c(c1)CCCN2c1nc(NC2CCCC2)nc2ccccc12 | 1340 | 1190 | 1420 | 1290 | 5700 | 29 |  |  |  |
| COc1ccc2c(c1)CCCN2c1nc(F)nc2[nH]cnc12 | 23600 | > 33000 | 27100 | 25500 |  |  |  |  |  |
| COc1ccc2c(c1)CCCN2c1nc(NC2CC2)nc2ccccc12 | 16 | 13 |  | 16 | 1300 | 89 | 56 | 2.55 (≈ 7.36 µM) | 4.13 |
| COc1ccc2c(c1)CCCN2c1nc(NCCCO)nc2ccccc12 | 16 | 18 | 19 | 20 | 850 | 78 | 49 | 75.6 (≈ 207 µM) | 3.43 |
| COc1ccc2c(c1)CCCN2c1cncc2ccccc12 | 1950 | 1480 | 1540 | 920 | 3300 | 39 |  |  |  |
| COc1ccc2c(c1)CCCN2c1nc(N)nc2[nH]cnc12 | 19400 | 17500 | 18900 | 18000 |  |  |  |  |  |
| COc1ccc2c(c1)CCCN2c1ncnc2[nH]cnc12 | > 35000 | > 35000 | > 35000 | > 35000 |  |  |  |  |  |
| COc1ccc(/C=C\c2cc(OC)c(OC)c(OC)c2)cc1O [COMBRETASTATIN A4] | 84.1 | 3.6 | 1.2 |  |  |  |  |  |  |
| COc1ccc2c(c1)CCCN2c1ncnc2ccccc12 | 18 | 14 | 19 |  | 1300 | 91 | 69 |  |  |
| COc1ccc2c(c1)CCCN2c1nc(N(C)C)nc2ccccc12 | 170 | 140 | 200 | 150 |  |  |  |  |  |
| CC(=O)O[C@H]1C(=O)[C@@]2(C)[C@H]([C@H](OC(=O)c3ccccc3)[C@]3(O)C[C@H](OC(=O)[C@H](O)[C@@H](NC(=O)c4ccccc4)c4ccccc4)C(C)=C1C3(C)C)[C@]1(OC(C)=O)CO[C@@H]1C[C@@H]2O [PACLITAXEL] | 7.6 | 6.4 | 1210 | 6 |  |  |  |  |  |
| COc1ccc2c(c1)CCCN2c1ccnc2ccccc12 | 200 | 160 | 180 | 180 |  |  |  |  |  |
| COc1ccc2c(c1)CCCN2c1nc(OC)nc2ccccc12 | 24 | 26 | 30 | 21 |  |  |  |  |  |
